Measured values from different studies.
Lines come from different studies, so protocols differ.
Target: Ephrin type-B receptor 2 (EPHB2, Homo sapiens, UniProt P29323)
One construct used (P29323 19-1055): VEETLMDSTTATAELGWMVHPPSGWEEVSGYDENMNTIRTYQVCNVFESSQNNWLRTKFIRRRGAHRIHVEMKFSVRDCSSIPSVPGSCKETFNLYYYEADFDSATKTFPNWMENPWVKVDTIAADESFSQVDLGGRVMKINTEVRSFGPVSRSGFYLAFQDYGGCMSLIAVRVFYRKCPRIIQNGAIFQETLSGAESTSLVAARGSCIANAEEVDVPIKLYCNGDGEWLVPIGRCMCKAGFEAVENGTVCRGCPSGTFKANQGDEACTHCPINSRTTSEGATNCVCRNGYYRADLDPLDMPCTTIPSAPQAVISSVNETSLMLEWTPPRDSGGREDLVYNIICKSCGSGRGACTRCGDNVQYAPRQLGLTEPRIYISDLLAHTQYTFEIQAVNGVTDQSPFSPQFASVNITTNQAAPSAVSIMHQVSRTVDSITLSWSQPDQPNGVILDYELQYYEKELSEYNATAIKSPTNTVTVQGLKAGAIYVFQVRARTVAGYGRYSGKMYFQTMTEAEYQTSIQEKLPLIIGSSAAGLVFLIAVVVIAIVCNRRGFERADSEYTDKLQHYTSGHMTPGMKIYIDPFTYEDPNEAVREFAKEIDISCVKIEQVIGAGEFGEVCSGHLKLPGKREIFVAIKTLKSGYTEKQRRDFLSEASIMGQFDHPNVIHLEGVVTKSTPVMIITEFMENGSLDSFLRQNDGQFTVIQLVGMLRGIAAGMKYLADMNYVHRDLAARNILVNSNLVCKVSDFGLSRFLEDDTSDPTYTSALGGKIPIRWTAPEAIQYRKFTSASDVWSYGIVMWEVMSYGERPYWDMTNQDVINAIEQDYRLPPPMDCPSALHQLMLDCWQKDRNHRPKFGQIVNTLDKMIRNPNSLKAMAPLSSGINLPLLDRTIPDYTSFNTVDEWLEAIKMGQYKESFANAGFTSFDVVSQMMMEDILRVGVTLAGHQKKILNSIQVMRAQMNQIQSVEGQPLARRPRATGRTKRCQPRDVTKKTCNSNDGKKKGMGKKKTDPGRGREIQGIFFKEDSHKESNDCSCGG

SMILES | read-out | action | method | tested at | quantity | value
Cn1cc(-c2cc(F)cc(N3CCn4c(cc5c4CCCC5)C3=O)c2CO)cc(Nc2ccc(N3CCN(C4COC4)CC3)cn2)c1=O | enzyme activity | inhibitor |  | 0.1 µM | inhibition | 14%
CC(C)(C)c1cc(C=C(C#N)C#N)cc(Br)c1O | enzyme activity | inhibitor |  | 0.5 µM | remaining activity | 100%
Cn1cncc1[C@@](O)(COc1ccc(C#N)cc1-c1ccc(OC(F)(F)F)cc1)c1ccc(C#N)cc1 | cell-free assay |  | competition with immobilised ligand | 1 µM | remaining binding | 100%
COc1ncccc1-c1cnn2ccc(N3CCN(C(=O)OC(C)C)CC3)nc12 | binding |  | competition with immobilised ligand | 1 µM | remaining binding | 77%
Cc1nn(C)cc1-c1nc2c(N3CCN(Cc4ccc(Cl)cc4)CC3)c(Cl)cnc2[nH]1 | binding |  | competition with immobilised ligand | 1 µM | remaining binding | 100%
O=c1[nH]c2ccccc2n1C1CCN(Cc2ccc(-c3[nH]c4cc5ncnc5cc4nc3-c3ccccc3)cc2)CC1 | cell-free assay |  |  | 0.5 µM | remaining signal | 108%
Cn1cc(-c2cccc(N3CCc4c(sc5c4CC(C)(C)C5)C3=O)c2CO)cc(Nc2ccncn2)c1=O | enzyme activity | inhibitor |  | 1 µM | inhibition | 1%
N#CC1(c2ccccn2)CCN(Cc2cc(C(=O)O)c(=O)n3ccccc23)CC1 | cell-free assay |  | competition with immobilised ligand | 1 µM | remaining binding | 100%
COc1cc(Nc2ncc(F)c(Nc3ccc4c(n3)NC(=O)C(C)(C)O4)n2)cc(OC)c1OC | binding |  | competition with immobilised ligand | 10 µM | inhibition | 50%
